Data taken from ChEMBL document CHEMBL1143370, “Effect of fluorination on the pharmacological profile of 11beta isomers of fulvestrant in breast carcinoma cells” (J Med Chem, 2009).
The source made the active and inactive calls. The rule behind the calls is not given here.

Assays:
[1] = biological target: T1, Estrogen receptor (Homo sapiens) (UniProt P03372); experiment: Antiestrogenic activity at human recombinant estrogen receptor alpha assessed as inhibition of recruitment of LxxLL-containing coactivators after 30 mins by ELISA in presence of estradiol
T1 sequence (whole entry): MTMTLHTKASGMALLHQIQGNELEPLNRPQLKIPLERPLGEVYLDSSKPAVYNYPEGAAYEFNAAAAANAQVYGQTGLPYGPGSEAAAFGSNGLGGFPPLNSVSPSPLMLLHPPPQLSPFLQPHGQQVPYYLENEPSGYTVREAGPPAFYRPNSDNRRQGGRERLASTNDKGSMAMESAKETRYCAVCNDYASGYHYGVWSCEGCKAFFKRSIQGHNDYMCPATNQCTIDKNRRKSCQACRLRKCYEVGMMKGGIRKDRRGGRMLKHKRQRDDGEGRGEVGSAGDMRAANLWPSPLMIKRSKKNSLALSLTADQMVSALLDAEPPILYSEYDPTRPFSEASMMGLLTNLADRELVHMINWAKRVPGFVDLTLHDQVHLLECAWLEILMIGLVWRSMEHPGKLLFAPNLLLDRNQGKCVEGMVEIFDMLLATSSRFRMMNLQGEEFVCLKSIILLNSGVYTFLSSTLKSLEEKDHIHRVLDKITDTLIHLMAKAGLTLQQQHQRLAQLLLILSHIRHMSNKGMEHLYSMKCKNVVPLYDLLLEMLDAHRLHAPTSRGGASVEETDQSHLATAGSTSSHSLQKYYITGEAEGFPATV

[2] = biological target: T1, Estrogen receptor (Homo sapiens); experiment: Antiestrogenic activity at human recombinant estrogen receptor alpha assessed as inhibition of recruitment of LxxLL-containing coactivators after 30 mins by ELISA in absence of estradiol
[3] = biological target: T1, Estrogen receptor (Homo sapiens); experiment: Displacement of [3H]estradiol from human recombinant estrogen receptor alpha by radiometric assay relative to estradiol
How it was run: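 Purified recombinant human ERα; competition with [3H]E2 binding at 0 °C; inhibition curves give relative binding affinity (RBA).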

MCF7 [4] = experiment: Suppression of estradiol-induced down regulation of estrogen receptor alpha expression in human MCF7 cells at 1 uM after 24 hrs by Western blot analysis; type: functional, cell-based
How it was run: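 Western blot of ERα in MCF-7 cells after 24 h with compound at 1 µM, alone or with 10 nM E2; equal protein loading; experiment done twice.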

MCF7 [5] = experiment: Down regulation of estrogen receptor alpha expression in human MCF7 cells after 24 hrs by Western blot analysis in presence of 3,17beta-dihydroxy-11beta-[4,4,5,5,6,6,7,7-octafluoro-9-(4,4,5,5,5-pentafluoropentane-1-sulfinyl)nonyl]estra-1,3,5(10)-triene; type: functional, cell-based
How it was run: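 MCF-7 cells exposed 24 h to increasing concentrations, untreated cultures run in parallel; equal amounts of solubilized protein Western blotted for ERα; experiment done twice.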

MCF7 [6] = experiment: Antiproliferative activity against human MCF7 cells after 3 days at 10 nM by crystal violet staining; type: functional, cell-based
MCF7 [7] = experiment: Down regulation of estrogen receptor alpha expression in human MCF7 cells at 100 nM after 24 hrs by immunofluorescence staining; type: functional, cell-based
How it was run: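 MCF-7 cells treated 24 h at 100 nM, untreated control; ERα shown by immunofluorescence with HC-20 antiserum, Texas Red labeling.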

MCF7 [8] = experiment: Suppression of estradiol-induced down regulation of estrogen receptor alpha expression in human MCF7 cells at 1 uM after 24 hrs by immunofluorescence staining; type: functional, cell-based
How it was run: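 ERα immunofluorescence (HC-20 antiserum, Texas Red) in MCF-7 cells after 24 h with E2 at 1 nM and/or compound at 1 µM; untreated control included.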

MCF7 [9] = experiment: Down regulation of estrogen receptor alpha expression in human MCF7 cells after 24 hrs by Western blot analysis; type: functional, cell-based
How it was run: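 MCF-7 breast carcinoma cells exposed to increasing concentrations of each compound for 24 h, with untreated control cultures kept in parallel. Equal amounts of solubilized protein were analysed for ERα by Western blotting. The experiment was done twice.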

[10] = biological target: T1, Estrogen receptor (Homo sapiens); experiment: Binding affinity to estrogen receptor alpha in human MCF7 cells assessed as inhibition of [3H]E2 accumulation after 45 mins by whole cell competition binding assay; type: cell-based
How it was run: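 Intact MCF-7 cells incubated 45 min with [3H]E2 at 1 nM, alone (control) or with competitor at 1 nM to 1 µM; cellular [3H]E2 accumulation measured, with unlabeled E2 as reference.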

MCF7 [11] = experiment: Antiproliferative activity against estradiol-stimulated human MCF7 cells after 3 days at 10 nM by crystal violet staining; type: functional, cell-based

Row | Structure (SMILES) | Activity [1] | Activity [2] | relative binding affinity (RBA) [3] | Activity (MCF7 [4]) | Activity (MCF7 [5]) | Activity (MCF7 [6]) | Activity (MCF7 [7]) | Activity (MCF7 [8]) | Activity (MCF7 [9]) | Activity [10] | Activity (MCF7 [11])
1 | C[C@]12C[C@H](CCCC(F)(F)C(F)(F)C(F)(F)C(F)(F)CC[S+]([O-])CCCC(F)(F)C(F)(F)F)[C@@H]3c4ccc(O)cc4CC[C@H]3[C@@H]1CC[C@@H]2O (stereo partly specified) | Active | Active | 2 | Active | inactive | Active | inactive | Active |  |  | 
2 | C[C@]12C[C@H](CCCCCCCCC[S+]([O-])CCCC(F)(F)C(F)(F)F)[C@@H]3c4ccc(O)cc4CC[C@H]3[C@@H]1CC[C@@H]2O (stereo partly specified) | Active | Active | 6 |  |  | Active | Active |  | Active | Active | Active
3 | C[C@]12CC[C@@H]3c4ccc(O)cc4C[C@@H](CCCCCCCCC[S+]([O-])CCCC(F)(F)C(F)(F)F)[C@H]3[C@@H]1CC[C@@H]2O (stereo partly specified) |  |  | 10 |  |  | Active | Active |  | Active |  | Active
